# Autophagy mod: modulators of autophagy; AID 463193; 0.98% of 190,000 active; MEF GFP-LC3 puncta imaging; test concentration mostly 10 µM; calls only at 10 µM (by protocol);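 active means percentage of spot-positive cells more than 3 SD above its plate mean, without a fluorescence outlier flag or 80% toxicity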;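 further: spot-positive cell cutoff set from DMSO-treated cells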
# PTEN del growth: suppresses growth of cells with PTEN deletion | HCT116 PTEN-null viability, CellTiter-Glo, 60 h; active compounds read low | viability, % at 10 µM | 1.2% of 140,000 active;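 active means viability at or below a set limit, 4 SD under the median of all tested compounds, cut at about 3.7% in these data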;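 further: PTEN knockout HCT116 line with beta catenin targeted HCT116 as companion control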
# Lmaj promast: inhibitors of Leishmania major promastigote growth. Leishmania major promastigotes, resazurin fluorescence viability. inhibition, % at 10 µM. 9% of 200,000 active. AID 1063; in the data active means inhibition above about 50%;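 further: promastigotes grown with compound for 44 hours at 28 °C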
# Dynein cargo inh: blocks dynein driven cargo transport along microtubules | 3617.4 mouse cells, GR-EGFP nuclear translocation imaging; test concentration mostly 20 µM; stimulated with dexamethasone, 1 µM; active compounds read low | z-score, hits read low | 0.47% of 220,000 active;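 active means plate z-score of nuclear minus cytoplasmic receptor signal below a set negative limit, without overly bright fluorescence or cell loss, cut at about -3.5 in these data, passing the limit was not always enough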;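 further: z-score of nuclear minus cytoplasmic ring GR-EGFP intensity difference per well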
#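 medium = tetracycline-free induction medium containing charcoal-stripped FBS | probe or stimulus = dexamethasone, 1.0 µM final | timing = 48 h induction, then 1 h compound, then 30 min agonist, 37 °C | detection = automated 10x imaging of fixed Hoechst-stained cells | read-out basis = nuclear versus cytoplasmic GR-EGFP signal, averaged per well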
# HCT116 bCat-KO: beta-catenin-lacking colon tumor cell growth suppression | HCT116 beta-catenin knockout viability, CellTiter-Glo, 60 h; active compounds read low | viability, % at 10 µM | 1.5% of 140,000 active | AID 818;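 active means viability at or under a set limit, the compound median less 4 SD, cut at about 6% in these data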;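 further: 0% = Hyamine 1622 control at 20 µM and 100% = untreated cell control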
# Active calls of the source: *; i = inactive; / = no result given; + = active, no number. Shown are actives, neighbours in structure and some others; about 9.2% of the full set was active somewhere.
SMILES,Autophagy mod,PTEN del growth,Lmaj promast,Dynein cargo inh,HCT116 bCat-KO
CC(C)c1ccc2c(c1)[C@H]1OCC[C@H]1[C@@H](c1cccs1)N2,+,18,1,-0.33,17
CC(C)(C)[C@@H]1C=C(C(=O)NC2CC2)O[C@H](OCc2ccc(CO)cc2)C1,i,/,99*,-0.54,/
COc1cc(NC(=S)NC(=O)c2ccccc2F)ccc1NC(=O)c1cccs1,i,/,-8,-0.11,/
CC(C)C(NC(=O)c1ccc(F)cc1)C(=O)Nc1cccnc1 (stereo not drawn),i,/,-5,-0.12,/
COc1ccccc1NC(=O)C(=O)N/N=C/c1cccs1,i,93,55*,-0.12,93
Cc1cc(NC(=O)c2ccccc2[N+](=O)[O-])ccc1Br,i,/,16,-0.76,/
O=C(O)Cn1cc(/C=C2/NC(=O)N(c3ccc(Cl)cc3)C2=O)c2ccccc21,i,/,-7,-0.36,/
CC(=O)Nc1cccc(NC(=O)Cc2nc(-c3ccccc3)sc2-c2ccc(C)cc2)c1,i,1.4*,17,0.84,10
COc1cc(C(=O)NCc2nnc(SCC(=O)N3CCOCC3)o2)cc(OC)c1OC,i,/,-7,-0.5,/
CCCCC1(C)Nc2ccccc2-c2nc3ccccc3n21 (stereo not drawn),i,86,74*,-1.2,75
Cn1c(NC(=O)/C=C\c2ccccc2)cc(=O)n(C)c1=O,i,/,-6,0.54,/
CCn1c(Cc2ccc(OC)cc2)nnc1SCC(=O)Nc1cccc(C(=O)OC)c1,i,0.6*,22,1.2,0.9*
Cc1cccc(-c2nnc(SCC(=O)N3c4ccccc4CCc4ccccc43)n2C)c1,i,87,91*,-0.53,79
Cc1cc(C)cc(NS(=O)(=O)c2ccc3c(c2)c(=O)n(C)c(=O)n3C)c1,i,39,97*,-1.2,46
Cc1cc(C)c2c(=O)[nH]c(SCC(=O)c3ccc(C(C)C)cc3)nc2n1,i,95,-6,0.00095,103
COc1ccc(N(CC(=O)Nc2nc3ccc(C)cc3s2)S(=O)(=O)c2c(C)nn(C)c2C)cc1,i,32,66*,-0.3,26
Cc1nn(C(C)C(=O)N2CCc3ccccc32)c(C)c1[N+](=O)[O-] (stereo not drawn),i,82,-2,-0.35,78
Cc1ccc2c(Cl)cc(Cl)c(OCC(=O)Nc3ccc(C)c(S(=O)(=O)N(C)C)c3)c2n1,i,65,68*,-0.37,69
Cc1ccccc1NS(=O)(=O)c1cc(C(=O)Nc2cccc([N+](=O)[O-])c2)ccc1C,i,44,72*,1.2,47
CCOc1cc(/C=C2\SC(=N)N(c3nccs3)C2=O)ccc1OCCN1CCOCC1,i,16,97*,-0.12,20
O=C(Nc1ccc(NC(=O)C2CCCCC2)nc1)c1cccs1,i,/,99*,-0.77,/
Cc1cc(Br)cc(C)c1OCCCCN(C)C,i,59,100*,0.029,57
COc1ccc(NC(=S)N(CCc2c(C)[nH]c3ccc(C)cc23)Cc2cccs2)cc1,i,52,54*,1.9,56
Cc1ccc(-c2[nH]ncc2CNCCc2cnn(-c3ccccc3)c2)cc1C,/,/,/,-0.058,/
CN(C)CCNc1oc(COc2ccc(-c3ccccc3)cc2)nc1C#N,+,75,66*,3,88
SMILES,Autophagy mod,PTEN del growth,Lmaj promast,Dynein cargo inh,HCT116 bCat-KO
Cc1ccn2c(NC3CCCC3)c(-c3ccccn3)nc2c1,i,/,101*,-0.96,/
COc1ccc(-c2nnc(NC(=O)c3ccc(S(=O)(=O)N4COCC4(C)C)cc3)o2)cc1,i,14,99*,-0.3,16
CC(C(=O)N1CCOCC1)n1cc([N+](=O)[O-])cn1 (stereo not drawn),i,/,4,3,/
CCOC(=O)c1nc(NCc2ccccc2C)c2ccccc2n1,i,/,65*,-0.082,/
CCNC(=O)NC(=O)C(C)OC(=O)CCCSc1nc2ccccc2s1 (stereo not drawn),i,96,64*,0.28,94
C=CCN1C(=O)/C(=C2/Sc3ccc(OC)cc3N2C)SC1=Nc1ccccc1,i,/,-6,-0.58,/
COc1ccc(NC(=S)NC(NC(=O)c2cccc3ccccc23)C(Cl)(Cl)Cl)c([N+](=O)[O-])c1 (stereo not drawn),+,73,27,0.91,69
CN1C(=O)C(CC(=O)NC2CCCCC2)SC1=Nc1ccccc1 (stereo not drawn),i,101,-5,-0.51,95
COc1cccc(Nc2nc(CN3CCOCC3)nc3sc4c(c23)CCCC4)c1,i,70,13,1.1,72
Cc1nc2ncnn2c(C)c1CCC(=O)NC(C)CCc1ccco1 (stereo not drawn),i,101,-5,0.12,102
COc1ccc(NC(=S)N(CCCN2CCOCC2)C(C)c2cc3ccccc3o2)cc1 (stereo not drawn),i,/,72*,0.44,/
COc1ccccc1OCc1ccc(C(=O)Nc2ccncc2)o1,i,52,4,0.2,38
